L major viab – Leishmania major promastigote growth inhibition, primary screen; AID 1063, 2008; Leishmania major promastigotes, resazurin fluorescence viability; inhibition, % at 10 µM; 200,000 compounds, 9% hits;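 further: promastigotes grown with compound for 44 hours at 28 °C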
Diaphorase inh – diaphorase inhibitors and chemical oxidizers, primary screen, counter-screen for diaphorase-coupled primary assays, biochemical, uHTS, resorufin fluorescence. AID 1217, 2008. inhibition, % at 20 µM. 190,000 compounds, 0.69% hits. diaphorase resazurin-to-resorufin fluorescence, NADH, 16 min; bacterial (C. kluyveri) enzyme, not human;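 active means primary screen inhibition at 20 µM above a set limit, cut at about 50% in these data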;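 further: plate controls were DMSO with full reaction for no effect and wells lacking NADH for full effect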
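Test system: bacterial diaphorase enzyme (C. kluyveri); Quantity: 0.14 U/mL diaphorase, enzyme working solution; Times: reaction incubation of 16 min at room temperature; Measured by: fluorescence of resorufin formed from resazurin, Ex 544/Em 590 nm; Benchmarks: positive control minus NADH, DMSO neutral control.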
WT yeast gro inh – growth inhibition of WT strain, primary screen, mitochondrial fusion inhibitor project, WT and mutant strains, chemical genetic; mitochondrial fusion phenotypic screen; inhibition, % at 10 µM; 190,000 compounds, 2.1% hits; AID 1362, 2008; in the data active means inhibition above about 58%; tested in S. cerevisiae
Diaph act CS – compounds boosting diaphorase resazurin reduction – biochemical, uHTS, resorufin fluorescence, counter-screen for diaphorase-coupled primary assays, primary screen. Diaphorase/resazurin coupled assay, 16 min; stronger effect = higher value; 1 = vehicle wells, 0 = NADH-free wells. activation factor at 20 µM. 190,000 compounds, 0.005% hits. AID 1229, 2008;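 active means diaphorase activity raised at least twofold by the compound at 20 µM; inactive means activation factor below 2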
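Material: bacterial diaphorase enzyme (C. kluyveri); amount: enzyme 0.07 U/mL final; reagent: NADH substrate 0.114 mM plus resazurin dye 0.1 mM, final; doses: single compound dose of 20 µM, 1% DMSO final; timing: 16 min enzyme reaction, ambient temperature; measured by: fluorescence of resorufin, 544 nm excitation, 590 nm emission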
G6PDH counter – L. mesenteroides G6PDH inhibitors, counter-screen for G6PDH-coupled screening assays, biochemical, Leuconostoc mesenteroides enzyme; inhibition, % at 5 µM; AID 1020, 2008; glucose-6-phosphate dehydrogenase [Leuconostoc mesenteroides]; 200,000 compounds, 0.12% hits; Purified L. mesenteroides G6PDH, diaphorase/resazurin coupled fluorescence, 45 min
An asterisk follows results filed as active; . = not tested or not shown. The list is not random: actives were taken first. Their share in the collection is about 11%. Unless noted, no stated cut-off is given here; in the data, active means inhibition above about 50%; inactive means the rest.

SMILES	L major viab	Diaphorase inh	WT yeast gro inh	Diaph act CS	G6PDH counter
CN(CCO)C1=NS(=O)(=O)c2cc([N+](=O)[O-])ccc21	0	3	0	1	0
COc1ccc(Cn2c(O)c(C=Nc3ccc(OC)cc3)c3ccccc3c2=O)cc1	18	26	-10	0.7	1
CCOC(=S)SCC(=O)Nc1nc(-c2ccc(Br)cc2)cs1	11	9	74*	0.9	-19
C=CCOc1ccc(C2C(C#N)=C(N)N(Nc3ccccc3)C3=C2C(=O)CC(C)(C)C3)cc1OC (stereo not drawn)	89*	24	-3	0.8	3
Cc1cccc(-n2c(CCc3ccccc3)nnc2SCC(=O)c2ccccc2)c1	14	8	68*	0.9	0
COc1ccc(N2C(=O)CN=C2Nc2nc(C)cc(C)n2)cc1	-2	12	-5	0.9	29
CCOC(=O)C1=C(C)NC(=O)NC1c1c(C)nn(-c2ccccc2)c1Cl (stereo not drawn)	-1	52*	-11	0.5	1
CN1CCN(CC(=O)N/N=C/c2ccc(F)c(F)c2)CC1	-5	10	-3	0.9	-2
CN(Cc1ccc(OC(F)F)cc1)Cc1nc2c(Br)cc(Br)cc2c(=O)[nH]1	4	23	70*	0.8	4
N#CC1=C(N)SC(N)=C(C#N)C1c1c(Cl)cccc1Cl	9	24	63*	0.8	41
COc1ccccc1CC(=O)Nc1ccc(OC)c(OC)c1	-6	8	5	0.9	-13
COc1ccc(NC(=O)c2cccs2)cc1	2	13	5	0.9	9
OC1CCCN(c2c3c(nc4cc(-c5cccc(F)c5)nn24)CCCC3)C1 (stereo not drawn)	29	16	69*	0.8	16
CC(C)c1ccccc1-n1c(SCc2cc(=O)oc3ccc4ccccc4c23)nnc1-c1cccnc1	54*	25	37	0.7	-17
O=C(CCl)N=c1sccn1Cc1ccc(Cl)cc1Cl	86*	14	-13	0.9	-1
CCOc1ccccc1NC(=O)/C=C/C(N)=O	100*	4	5	1	1
Cc1ccc(NC2c3ncccc3C(=O)N2Cc2ccco2)c(C)c1 (stereo not drawn)	3	4	23	1	2
CCCCCCCCOC(=O)/C=C/c1c(C)[nH]c(=O)[nH]c1=O	93*	-6	-16	1.1	-2
CCC(O)C1CCN(C(=O)c2cc(COc3ccc4ncccc4c3)on2)CC1 (stereo not drawn)	23	.	-8	.	11
c1ccc(-n2ncc3c(NCCN4CCOCC4)ncnc32)cc1	34	12	-3	0.9	3
CN(Cc1ccccc1)CC(O)COc1ccc(CNCCc2cccnc2)cc1 (stereo not drawn)	83*	-19	6	1.2	19
CC(C)(C)NC(=O)NC(=O)COC(=O)c1cccc(S(=O)(=O)N2CCCCC2)c1	-4	20	7	0.8	-5
CC(=O)Oc1cc2oc(=O)c3c(c2cc1Cl)CCC3	-4	8	13	0.9	2
S=C(c1ccc(-c2cc(Cl)ccc2Cl)o1)N1CCOCC1	-8	31	33	0.7	-24
CCOC(=O)c1[nH]c(C=O)c(C(=O)OCC)c1C	88*	.	-9	.	8
COc1ccc(CS(=O)(=O)CC2(O)CCN(C(=O)c3cccc(C(F)(F)F)c3)CC2)cc1	-6	-1	7	1	-1
Cc1ccc(/C=N/NC(=O)Cn2cncn2)cc1	-1	6	7	0.9	-3
COc1cc(/C=C2/SC(=O)N(Cc3ccccc3Cl)C2=O)ccc1OCc1ccncc1	-1	-14	3	1.1	-2
Cc1ccc(Cn2nnnc2CN2CCC(O)(c3cccnc3)CC2)cc1	53*	-1	-15	1	11
CCc1ccc(-c2cc(C(F)(F)F)n3nc(C(=O)Nc4c(C)nn(Cc5ccc(F)cc5)c4C)cc3n2)s1	64*	21	19	0.8	0
